Measurements of several laboratories.
Each line is one published result; the experiments were not run side by side.
Mode: inhibitor
APOBEC3G: DNA dC->dU-editing enzyme APOBEC-3G (APOBEC3G, Homo sapiens, UniProt Q9HC16)
DPP4: Dipeptidyl peptidase 4 (DPP4, Homo sapiens, UniProt P27487)
ACHE: Acetylcholinesterase (ACHE, Homo sapiens, UniProt P22303)
CDK9 with cyclin T1: Cyclin-dependent kinase 9, with cyclin T1 (CDK9, Homo sapiens, UniProt P50750)

| Compound | target | test | system | setting | IC50 [µM] |
| --- | --- | --- | --- | --- | --- |
| CC[C@H](C)[C@H](N)C(=O)N[C@@H](Cc1c[nH]cn1)C(=O)N[C@@H](CC(C)C)C(=O)N[C@@H](Cc1ccc(O)cc1)C(=O)N[C@@H](Cc1ccc(O)cc1)C(=O)N[C@@H](Cc1ccccc1)C(=O)N[C@@H](CC(=O)O)C(=O)O | APOBEC3G | enzyme activity |  | pH 7.4 | 110 |
| C[C@H]1CN(c2n[nH]c3nc(N[C@H]4CC[C@H](NS(=O)(=O)CCC(F)(F)F)CC4)ncc23)CCO1 | Cyclin-dependent kinase 9 (CDK9, Homo sapiens, UniProt P50750) | cell-free assay, chemoproteomics |  | lysate | > 20 |
| CC(C)[C@H](N)C(=O)N1CCC[C@H]1C(=O)N[C@H](C(=O)N1CCC[C@H]1C(=O)N[C@H](C(=O)O)C(C)C)C(C)C | DPP4 | enzyme activity, absorbance |  | pH 8 | 59.1 |
| C=CCn1c2cc(OC(=O)CCCCN3CCN(Cc4cccc(C)c4)CC3)ccc2c2ccnc(C)c21 | ACHE | enzyme activity, Ellman |  |  | 0.0358 |
| COc1c(-c2ccc3c(c2)OCO3)oc2c(ccc3occc32)c1=O | CDK9 with cyclin T1 | enzyme activity, ADP detection |  |  | 38.4 |
| CC(C)[C@H](N)C(=O)N1CCC[C@H]1C(=O)N[C@H](C(=O)N1CCC[C@H]1C(=O)N[C@@H](CCC(N)=O)C(=O)O)C(C)C | DPP4 | enzyme activity, absorbance |  | pH 8 | 112 |
| CC(C)C[C@@H]1C(=O)N[C@H]([C@@H](C)O)C(=O)N[C@H](C)[C@@H](C)C(=O)O[C@@H](Cc2ccccc2)C(=O)N(C)[C@@H](C(C)C)C(=O)N2CCC[C@H]2C(=O)N(C)[C@H](Cc2ccccc2)C2=N[C@@H](CS2)C(=O)N[C@H](C)C2=N[C@@H](CS2)C(=O)N1C | DPP4 | enzyme activity |  |  | 164 |
| COc1c(-c2ccccc2)oc2c(ccc3occc32)c1=O | CDK9 with cyclin T1 | enzyme activity, ADP detection |  |  | > 100 |
| C=CCn1c2cc(OC(=O)CCCCN3CCN(Cc4ccccc4F)CC3)ccc2c2ccnc(C)c21 | ACHE | enzyme activity, Ellman |  |  | 0.15 |
| Cc1cc(C)nc(Nc2ncc(C(=O)NCCc3c(C)[nH]c4ccccc34)cn2)c1 | Cytochrome P450 2C8 (CYP2C8, Homo sapiens, UniProt P10632) | enzyme activity | human, liver microsomes |  | 4 |
| CC[C@H](C)[C@H](NC(=O)[C@@H]1CCCN1C(=O)[C@@H](NC(=O)[C@@H]1CCCN1C(=O)[C@@H](N)C(C)C)C(C)C)C(=O)O | DPP4 | enzyme activity, absorbance |  | pH 8 | 103 |
| CC[C@H]1NC(=O)[C@@H]2CSC(=N2)[C@@H](Cc2ccccc2)N(C)C(=O)[C@@H]2CCCN2C(=O)[C@H](C(C)C)N(C)C(=O)[C@H](Cc2ccccc2)OC(=O)[C@H](C)[C@@H](C)NC(=O)[C@@H]([C@@H](C)O)NC(=O)[C@@H](CC(C)C)N(C)C(=O)[C@@H]2CSC1=N2 | DPP4 | enzyme activity |  |  | 347 |
| CC[C@H](C)[C@H](N)C(=O)N1CCC[C@H]1C(=O)N[C@H](C(=O)N1CCC[C@H]1C(=O)N[C@H](C(=O)O)[C@@H](C)CC)C(C)C | DPP4 | enzyme activity, absorbance |  | pH 8 | 57 |
| CSCC[C@H](NC(=O)[C@H](Cc1c[nH]cn1)NC(=O)[C@H](Cc1c[nH]cn1)NC(=O)[C@@H](N)CCCCN)C(=O)N[C@@H](Cc1ccc(O)cc1)C(=O)N[C@H](C(=O)N[C@@H](CO)C(=O)NCC(=O)N[C@@H](CCCCN)C(=O)N[C@@H](C)C(=O)N[C@@H](CCCNC(=N)N)C(=O)NCC(=O)N[C@@H](Cc1c[nH]c2ccccc12)C(=O)N[C@@H](Cc1ccccc1)C(=O)O)C(C)C | APOBEC3G | enzyme activity |  | pH 7.4 | 80 |
